# Autophagy mod: autophagy modulation, high-content screen. calls only at 10 µM (by protocol). MEF GFP-LC3 puncta imaging; test concentration mostly 10 µM. 190,000 compounds, 0.98% hits. AID 463193;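 active = percentage of spot-positive cells more than 3 SD above its plate mean, without a fluorescence outlier flag or 80% toxicity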;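 also: spot-positive cell cutoff set from DMSO-treated cells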
# b-catenin transl: beta-catenin nuclear translocation modulation | HeLa beta-catenin nuclear translocation, immunofluorescence imaging | nuclear translocation activity, % at 5 µM | 190,000 compounds, 0.3% hits | AID 1665;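 active = nuclear translocation activity above 50% at 5 µM, with a well cell count of 50 or more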;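 also: per-cell ratio of nuclear to cytoplasmic median beta-catenin stain intensity; plate controls were DMSO negative control for no effect and GSK-3 inhibitor IX positive control for full effect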
#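 Test system: human HeLa cells, endogenous beta-catenin. Times: 24 h compound exposure, 37°C. Measured by: beta-catenin immunofluorescence imaging with DAPI.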
# Arbovirus inh: arbovirus infection inhibition | arbovirus infection cell-based antiviral screen | inhibition, % at 10 µM | 200,000 compounds, 0.37% hits | AID 1251; in the data active = inhibition above about 30%
# ABCB1 inh: human ABCB1 inhibition, ABCG2 as counter-screen. P08183. CCRF-Adr cells, JC-1 efflux, flow cytometry. inhibition, % at 6.6 µM. 190,000 compounds, 0.067% hits; in the data active = inhibition above about 40%;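 also: 0% = vehicle and 100% = reference inhibitor; higher value means more JC-1 retained so stronger ABCB1 efflux block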
# MT stabilize HCS: microtubule stabilization, imaging screen. HeLa tubulin immunostaining HCS, 24 h; share of cells brighter than vehicle mean+2SD. % tubulin-high responders, % at 10 µM. 200,000 compounds, 0.83% hits;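 active = plate Z-score above 3 for both tubulin-high and condensed-nucleus cell shares, with cell loss under 80%, at 10 µM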;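 also: anti alpha tubulin signal scored within the nucleus-defined area of each cell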
# ABCG2 block: blocks JC-1 efflux by human ABCG2 transporter | AID 1325 | 190,000 compounds, 0.1% hits | IgMXP3 cells, flow cytometry | inhibition, % at 6.6 µM;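 active = inhibition above 80%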;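 also: 0% = DMSO and 100% = nicardipine control wells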
#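 material = IgMXP3 (ABCG2) plus far-red-tagged CCRF-Adr (ABCB1) cells | amount = 3 million cells/mL, equal mix of both lines | also added = JC-1 transporter substrate | dosing = one concentration, 6.6 µM final | schedule = 10 min at 25 °C | measured by = flow cytometric JC-1 green MFI at 530 nm | read-out basis = percent efflux inhibition, scaled nicardipine 100% to DMSO 0%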
# * = called active by the depositor; i = inactive; / = no result shown; + = active, no number. Hits are enriched below; roughly 2.1% of the tested compounds scored in any of these assays.
SMILES,Autophagy mod,b-catenin transl,Arbovirus inh,ABCB1 inh,MT stabilize HCS,ABCG2 block
Cc1ccccc1OCc1n(CC(=O)OC2CC(C)CCC2C(C)C)c2ccccc2[n+]1C (stereo not given),+,13,-34,1,87,1
O=c1oc2ccccc2cc1-c1csc(Nc2nc3ccc(F)cc3s2)n1,i,-3,8,0,4,-3
CCOC(=O)C1CCN(S(=O)(=O)c2ccc(NC(=O)OC)cc2)CC1,i,-1,2,2,3,6
Cc1nn2cc(-c3cccc(Cl)c3)cnc2c1Cl,i,70*,-14,2,20*,14
O=C1c2[nH]nc(-c3ccccc3O)c2C(c2cccc(Cl)c2)N1CC1CCCO1 (stereo not given),i,0,25,3,3,3
O=C(NCc1ccc2c(c1)OCO2)C1CCN(S(=O)(=O)c2cccs2)CC1,i,-1,-5,0,2,1
CCCCOc1ccc(-c2nnn(CC(=O)NCc3ccco3)n2)cc1,+,24,-6,0,39*,25
Cc1cccc(OCC(=O)Nc2ccc3c(c2)OCO3)c1C,i,-2,-7,1,3,40
O=C(O)Cc1ccc(O)c(O)c1,/,0,/,/,/,/
CCOc1ccc(Cl)cc1CNCCNCC(C)O (stereo not given),i,/,-8,0,3,0
O=S(=O)(NCC1CCCO1)c1cccc(C(F)(F)F)c1 (stereo not given),i,0,-1,0,3,-4
COC(=O)/C=c1/s/c(=C(/C#N)C(=O)NCc2ccccc2)n(-c2ccccc2)c1=O,i,/,-5,0,3,0
Cc1ccc(S(=O)(=O)Nc2cccc3cccnc23)cc1,+,/,-45,1,2,2
CCOC(=O)c1ccc(N2CCN(c3ccccc3F)CC2)c(NC(=O)Nc2ccccc2)c1,i,2,31*,/,2,8
Cc1ccc(-n2c(O)c(/C=C3/C(c4ccccc4)=Nc4ccccc43)c(=O)[nH]c2=O)cc1,i,0,2,-1,18*,-2
O=C(O)Cc1cc(I)c(Oc2ccc(O)c(I)c2)c(I)c1,i,/,52*,0,2,-1
O=C(OCC(=O)N1CCOCC1)c1ccc2[nH]c3c(c2c1)CCCC3,/,-1,/,/,/,/
c1ccc(COc2ccc(OCCCCN3CCCCC3)cc2)cc1,+,/,-20,0,1,1
Cc1cc2nc(-c3cccc(NC(=O)c4ccc(Br)o4)c3)oc2cc1C,i,5,7,0,1,3
Cc1ccc(C)c(N2CCN(CCCNC(=O)Cn3cccc3C(=O)c3ccccc3C)CC2)c1,+,-2,-30,0,2,-1
COc1ccc(N/C(N)=N/c2nc(CSc3ccc(Cl)cc3)cc(=O)[nH]2)cc1,i,-11,-16,1,3,6
COCCCN=C1NN=C(c2cc(C)n(-c3ccccc3)c2C)CS1,i,0,3,4,3,12
CCn1c(=O)cc(SCC(=O)NCc2ccc(C)cc2)c2ccccc21,i,0,-16,1,31*,2
Cc1ccc(-n2c(C)nc3c(cnn3-c3ccc(F)cc3)c2=O)cc1C,+,-1,5,1,2,4
CCSc1nc(-c2ccc(OC)cc2)cc(-c2ccccc2)c1C#N,i,-1,-2,1,1,10
SMILES,Autophagy mod,b-catenin transl,Arbovirus inh,ABCB1 inh,MT stabilize HCS,ABCG2 block
Cc1ccc(CSCc2nc3ccccc3[nH]2)cc1,i,-4,36*,0,3,5
O=C(N[C@@H](Cc1c[nH]c2ccccc12)C(=O)O)c1ccc(Cl)cc1,i,4,3,0,3,0
CCn1c2ccccc2c2cc(NC(=O)c3cc(OC)c(OC)c(OC)c3)ccc21,i,4,-31,1,23*,2
Cc1cc(N2CCN(Cc3cn(C)nc3-c3ccccc3F)CC2)cc(C)n1,i,69*,-12,0,21*,0
CCOCCCNC(=O)c1ccc2c(c1)N=C(CC)c1cc(Br)ccc1S2,i,52*,-6,2,5,10
COc1cccc(C2=NOC(C(=O)NCc3ccccc3)C2)c1 (stereo not given),i,131*,-19,0,19*,1
NC(=O)NNc1ncc(C(F)(F)F)cc1Cl,i,-2,6,0,2,0
CCOCCCNC(=O)c1cn(CC(C)C)c(=O)c2cc(OC)c(OC)cc12,i,-2,2,-3,2,-2
